The source made the active and inactive calls.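 Rule for the calls: active = fitted curve shows reduced dye-labelled HDL uptake, half-maximal concentration at most ten times top dose; inconclusive = flat curve with 30 to 70% inhibition, or unreliable fit; inactive = the rest.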
Target: Scavenger receptor class B member 1 (Mus musculus) (UniProt Q61009)
Assay: SR-BI-mediated DiI-HDL uptake inhibitors, dose response, ldlA[mSR-BI] CHO cells, powder samples, set 5 (AID 588754)
Conditions: DiI-HDL uptake fluorescence, 3 h
In short: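 Test system: LDL receptor-deficient CHO ldlA cells overexpressing murine SR-BI / Medium: Ham's F12 with fatty acid-free BSA and HEPES / Also added: DiI-labeled HDL at 10 µg/mL final / Times: 3 h exposure to compound plus DiI-HDL at 37 °C / Technique: DiI fluorescence, 550 nm excitation, 595 nm emission / Read-out basis: HDL uptake fluorescence, decrease meaning inhibition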

Chain of Scavenger receptor class B member 1 (Mus musculus) (Q61009 whole entry, looked up): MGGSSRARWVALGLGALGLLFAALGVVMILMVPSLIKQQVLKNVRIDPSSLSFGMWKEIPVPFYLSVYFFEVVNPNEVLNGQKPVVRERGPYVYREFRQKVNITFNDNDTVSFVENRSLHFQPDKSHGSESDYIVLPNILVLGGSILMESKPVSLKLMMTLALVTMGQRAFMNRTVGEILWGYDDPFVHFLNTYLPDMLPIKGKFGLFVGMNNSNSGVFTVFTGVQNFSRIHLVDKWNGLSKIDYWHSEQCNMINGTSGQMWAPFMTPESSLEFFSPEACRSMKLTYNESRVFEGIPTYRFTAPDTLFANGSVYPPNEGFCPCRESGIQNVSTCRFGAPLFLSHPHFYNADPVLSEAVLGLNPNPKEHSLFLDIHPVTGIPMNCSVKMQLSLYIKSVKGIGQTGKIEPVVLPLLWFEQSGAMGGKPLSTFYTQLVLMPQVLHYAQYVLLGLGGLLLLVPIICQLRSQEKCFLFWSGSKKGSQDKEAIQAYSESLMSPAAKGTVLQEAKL

In order of rising AC50:
1. COc1cc(OC)cc(C(=O)Nc2nc(-c3ccc4c(c3)CCN4C(=O)OC(C)(C)C)cs2)c1  0.909 nM
2. CCNC(=O)N1CCc2cc(-c3csc(NC(=O)c4cc(OC)cc(OC)c4)n3)ccc21  2.28 nM
3. CCC(=O)N1CCc2cc(-c3csc(NC(=O)c4cc(OC)c(OC)c(OC)c4)n3)ccc21  2.76 nM
4. COCC(=O)N1CCc2cc(-c3csc(NC(=O)c4cc(OC)cc(OC)c4)n3)ccc21  2.81 nM
5. C[C@@H]1CN([C@H](C)CO)C(=O)c2cc(NC(=O)Cc3cn(C)c4ccccc34)ccc2O[C@H]1CN(C)S(=O)(=O)c1ccc(Cl)cc1  5.98 nM
6. CCC(=O)N1CC(C)(C)c2cc(-c3csc(NC(=O)c4cc(OC)cc(OC)c4)n3)ccc21  10.3 nM
7. CCCCCCC1CCC/C1=N\NC(N)=S (stereo not drawn)  16.6 nM
8. C[C@H](C(=O)NC1CCCC1)N(C(=O)Cn1nnc(-c2ccc3c(c2)OCO3)n1)C1CCCCC1  18.9 nM
9. COc1cc(OC)cc(C(=O)Nc2nc(-c3ccc4c(c3)CCN4C(=O)CN(C)C)cs2)c1  19.5 nM
10. CCC(=O)N1CC(C)(C)c2cc(-c3csc(NC(=O)c4ccco4)n3)ccc21  20.3 nM
11. O=C(Nc1nc(-c2ccc3c(c2)CCN3)cs1)c1ccco1  21.1 nM
12. CCC(=O)N1CCc2cc(-c3csc(NC(=O)c4ccc(F)c(OC)c4)n3)ccc21  25.8 nM
13. CC(=O)N1CCc2cc(-c3nc(NC(=O)c4cccc(OC(F)(F)F)c4)sc3C)ccc21  26 nM
14. COc1ccc(-c2cc(CC(=O)N(C3CCCCC3)C(C)C(=O)NC3CCCC3)no2)cc1OC (stereo not drawn)  29.4 nM
15. CCC(=O)N1CCc2cc(-c3csc(NC(=O)c4cccc(OC)c4)n3)ccc21  35 nM
16. COc1ccc(-c2nnn(CC(=O)N(CC(=O)NC3CCCC3)C3CCCCC3)n2)cc1OC  36.5 nM
17. COC(=O)N1CCc2cc(-c3csc(NC(=O)c4cc(OC)cc(OC)c4)n3)ccc21  39 nM
18. CCC(=O)N1CCc2cc(-c3csc(NC(=O)c4cc(OC)cc(OC)c4)n3)ccc21  42.6 nM
19. CC(C(=O)NC1CCCC1)N(C(=O)Cn1nnc(-c2ccc3c(c2)OCO3)n1)C1CCCCC1 (stereo not drawn)  49.9 nM
20. O=C(CN(C(=O)Cn1nnc(-c2ccc3c(c2)OCO3)n1)C1CCCCC1)NC1CCCC1  60.2 nM
21. COc1ccc(-c2nnn(CC(=O)N(C3CCCCC3)C(C)C(=O)NC3CCCC3)n2)cc1OC (stereo not drawn)  65.2 nM
22. CCC(=O)n1ccc2cc(-c3csc(NC(=O)c4cc(OC)cc(OC)c4)n3)ccc21  89.3 nM
23. CCC(=O)Nc1ccc(-c2csc(NC(=O)c3cccc(OC)c3)n2)cc1  110 nM
24. COc1ccc(-c2nc(CC(=O)N(C3CCCCC3)C(C)C(=O)NC3CCCC3)co2)cc1OC (stereo not drawn)  148 nM
25. COc1cc(OC)cc(C(=O)Nc2nc(-c3ccc4c(c3)CCN4C(C)=O)cs2)c1  207 nM
26. CCC(=O)N1CCc2cc(-c3csc(NC(=O)c4cc5ccccc5o4)n3)ccc21  256 nM
27. CCC(=O)N1CCc2cc(-c3csc(NC(=O)c4cccc(OC(F)(F)F)c4)n3)ccc21  266 nM
28. CCC(=O)N1CCc2cc(-c3csc(NCc4cc(OC)cc(OC)c4)n3)ccc21  372 nM
29. COc1ccc(-c2nnn(CC(=O)N(CC(=O)N(C)C3CCCC3)C3CCCCC3)n2)cc1OC  1610 nM
30. C[C@@H](C(=O)NC1CCCC1)N(C(=O)Cn1nnc(-c2ccc3c(c2)OCO3)n1)C1CCCCC1  2270 nM
31. Cc1ccc2oc(-c3cccc(NC(=O)c4cc(-n5cnnc5)ccc4Cl)c3)nc2c1  3620 nM
32. COc1ccc(-c2nnn(CC(=O)N(CC(=O)N3CCCCC3)C3CCCCC3)n2)cc1OC  9200 nM

Same assay, conditions: DiI-HDL uptake fluorescence, 3 h, at 35 µM (top of the series)

In the case of `COc1c(NC(=O)C(=O)c2ccc(OCCN3CCOCC3)c3ccccc23)cc(C(C)(C)C)cc1NS(C)(=O)=O`, the “activity change, negative = inhibition” value is reported as “inactive”.

From PubChem BioAssay AID588754 (Broad Institute, 2011)
